From ChEMBL document CHEMBL1123708, “Resolved cis- and trans-2-amino-5-methoxy-1-methyltetralins: central dopamine receptor agonists and antagonists” (1987) come the findings set out here.

Activity calls are given as the source filed them. The calls are words filed in the database; no cut-off is given here.

In assay [1] the test system is Rattus norvegicus. Briefly: Locomotory activity was determined in non pretreated rats at a dose of 3.2 umol/kg by subcutaneous administration. In kind it is functional. Put shortly:
(§1)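 Untreated rats received test drug sc 5 min before a 30-min session in photocell motility meters, with accumulated counts recorded. Activity is expressed as percent of saline controls, mean ± SEM, n = 3-5. Gross behaviour was observed through a semitransparent mirror. Differences from saline controls were assessed by Student's t test.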

For assay [2], the system named is Rattus norvegicus. Kind of assay: In vivo DOPA accumulation in non pretreated rat striatum system by subcutaneous administration.; hr indicates 40-50% increase in limbic system after 52 umol/kg (sc). In kind it is functional, organism-based. A digest of the protocol: (§2)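 Rats without pretreatment received test drug sc 65 min and NSD 1015 (100 mg/kg ip) 30 min before death, with saline controls. DOPA was measured in limbic or striatal tissue. Dose for half-maximal change was estimated from 4-5-dose curves (n = 3-5), maximal level as % of control.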

Assay [3] relates to Rattus norvegicus. Briefly: Induced locomotor stimulation in non pre-treated rats by 13 umol/kg s.c. administration. In kind it is functional.
The test system of assay [4] is Rattus norvegicus. Kind of assay: Change in rectal temperature induced by DiPr-5,6-ADTN at a dose of 13 umol/kg of compound by subcutaneous administration. It counts as functional. A digest of the protocol: (§3)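 Rats received DiPr-5,6-ADTN (0.25 μmol/kg sc) 100 min and test compound sc 40 min before death. Rectal temperature change (°C) was recorded between 60 and 100 min after DiPr-5,6-ADTN. Values are mean ± SEM, n = 4, with Student's t test vs DiPr-5,6-ADTN alone.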

Assay [5] has as its target T1, Dopamine receptor (Rattus norvegicus) (UniProt P25115+P19020+P30729+P18901+P61169). Kind of assay: Ability to displace the Dopamine receptor agonist DiPr-5,6-ADTN from rat striatal binding sites in vivo at a dose of 13 uM/kg by subcutaneous administration. In kind it is organism-based.
Assay [6] deals with Rattus norvegicus. Briefly: In vivo DOPA accumulation in non pretreated rat limbic system by subcutaneous administration;. indicates 40-50% increase in limbic system after 52 umol/kg (sc). In kind it is functional, organism-based. A digest of the protocol: as §2
The subject of assay [7] is Rattus norvegicus. Briefly: Induced locomotor stimulation in non pre-treated rats by 52 umol/kg s.c. administration. In kind it is functional.
In assay [8] the test system is Rattus norvegicus. Briefly: Change in rectal temperature induced by DiPr-5,6-ADTN at a dose of 52 umol/kg of compound by subcutaneous administration. In kind it is functional. Put shortly: as §3
For assay [9], the target named is T1, Dopamine receptor (Rattus norvegicus). Briefly: Ability to displace the Dopamine receptor agonist DiPr-5,6-ADTN from rat striatal binding sites in vivo at a dose of 52 uM/kg by subcutaneous administration. In kind it is organism-based.
Assay [10] has as its system Rattus norvegicus. Briefly: In vivo DOPA accumulation in non pre-treated rat striatal system following s.c. administration. In kind it is functional. To be noted: sc. A digest of the protocol: as §2
Assay [11] relates to Rattus norvegicus. Kind of assay: In vivo DOPA accumulation in non pre-treated rat limbic system following s.c. administration. It counts as functional. To be noted: sc. Put shortly: as §2
For assay [12], the target named is T1, Dopamine receptor (Rattus norvegicus). Briefly: In vivo displacement of DiPr-5,6-ADTN from Dopamine receptors in rat striatum. It counts as organism-based.
Assay [13] relates to Rattus norvegicus. Kind of assay: Induced locomotor stimulation was determined in non pretreated rats at a dose of 52 umol/kg by subcutaneous administration. It counts as functional. Put shortly:
as §1

In assay [14] the target is T1, Dopamine receptor (Rattus norvegicus). Kind of assay: Ability to displace the Dopamine receptor agonist DiPr-5,6-ADTN from rat striatal binding sites in vivo at a dose of 10 uM/kg by subcutaneous administration. It counts as organism-based.
Assay [15] concerns Rattus norvegicus. Kind of assay: Change in rectal temperature induced by DiPr-5,6-ADTN at a dose of 10 umol/kg of compound by subcutaneous administration. In kind it is functional. A digest of the protocol:
as §3

Assay [16] addresses T1, Dopamine receptor (Rattus norvegicus). Kind of assay: Ability to displace the DA receptor agonist DiPr-5,6-ADTN from rat striatal binding sites in vivo at a dose of 40 uM/kg by subcutaneous administration. In kind it is organism-based.
For assay [17], the system named is Rattus norvegicus. Kind of assay: Locomotory activity was determined in non pretreated rats at a dose of 13.4 umol/kg by subcutaneous administration. It counts as functional. Put shortly: as §1
For assay [18], the system named is Rattus norvegicus. Kind of assay: Change in rectal temperature induced by DiPr-5,6-ADTN at a dose of 40 umol/kg of compound by subcutaneous administration. It counts as functional. Put shortly: as §3
Assay [19] deals with Rattus norvegicus. Kind of assay: In vivo DOPA accumulation in reserpine pretreated rat limbic system by subcutaneous administration. In kind it is functional. To be noted: sc. A digest of the protocol: (§4)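 Rats received reserpine (5 mg/kg sc) 18 h, test drug sc 60 min and NSD 1015 (100 mg/kg ip) 30 min before death, with saline controls. Limbic or striatal DOPA was measured. Dose for half-maximal decrease was estimated from 4-7-dose curves (n = 3-5), minimal level as % of control.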

Assay [20] deals with Rattus norvegicus. Kind of assay: Locomotory activity was determined in reserpine pretreated rats at a dose of 3.2 umol/kg by subcutaneous administration. Value is the accumulation counts/30 min. In kind it is functional. A digest of the protocol:
(§5)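 Rats were given reserpine 5 mg/kg sc 18 h beforehand, then test drug sc immediately before the activity session. Motor activity was recorded by photocells in motility meters as accumulated counts over 30 min, mean ± SEM, n = 3-4. Gross behaviour was watched for signs of stimulation. Reserpine-only controls were included.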

Assay [21] concerns Rattus norvegicus. Briefly: In vivo DOPA accumulation in reserpine pretreated rat striatum system by subcutaneous administration. To be noted: sc. It counts as functional. Put shortly: as §4
The test system of assay [22] is Rattus norvegicus. Briefly: In vivo DOPA accumulation in reserpine pretreated rat limbic system after 1.4 umol/kg ip; I denotes inactive. In kind it is functional, organism-based.
Assay [23] deals with Rattus norvegicus. Kind of assay: Change in rectal temperature induced by DiPr-5,6-ADTN at a dose of 2.7 umol/kg of compound by subcutaneous administration. It counts as functional. Put shortly: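 Rats received DiPr-5,6-ADTN at 0.25 μmol/kg sc, then the test compound sc (tested range 2.7–204 μmol/kg) 60 min later. Rectal temperature change was measured between 60 and 100 min after DiPr-5,6-ADTN. Values are mean ± SEM, n = 4, compared with DiPr-5,6-ADTN-only controls by Student's t test.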

Assay [24] deals with Rattus norvegicus. Kind of assay: Locomotory activity was determined in non pretreated rats at a dose of 2.7 umol/kg by intraperitoneal administration.
Assay [25] deals with Rattus norvegicus. Briefly: In vivo DOPA accumulation in reserpine pretreated rat striatum system after 1.4 umol/kg ip; I denotes inactive. In kind it is functional, organism-based.
Assay [26] relates to Rattus norvegicus. Kind of assay: In vivo DOPA accumulation in reserpine pretreated rat limbic system by subcutaneous administration. To be noted: sc. It counts as functional. Put shortly: as §4
The test system of assay [27] is Rattus norvegicus. Kind of assay: Locomotory activity was determined in non pretreated rats at a dose of 52 umol/kg by subcutaneous administration. In kind it is functional. A digest of the protocol: as §1
In assay [28] the test system is Rattus norvegicus. Kind of assay: In vivo DOPA accumulation in reserpine pretreated rat striatum system by subcutaneous administration. It counts as functional. To be noted: sc. A digest of the protocol:
as §4

Assay [29] concerns Rattus norvegicus. Kind of assay: Locomotory activity was determined in reserpine pretreated rats at a dose of 52 umol/kg by subcutaneous administration. Value is the accumulation counts/30 min. In kind it is functional. A digest of the protocol:
as §5

By ED50 is commonly meant the dose at which the effect has come halfway, by size or by number of responders. `CCCCN[C@@H]1CCc2c(O)cccc2[C@@H]1C`: the Activity in assay [1] worked out at 89%; in [3], 80%; in [7], 76%. For the same compound, the ED50 result in [2] and in assay [6] was “Weak activity” throughout. In addition, in assay [4], the Body temp change was -0.93 °C. Further, in [5], the Binding was 46%.
In the case of `CCN(CC)[C@@H]1CCc2c(OC)cccc2[C@@H]1C`, the Activity in [1] came out at 100%; in assay [3] it was 40%; in assay [7] it was 46%; in assay [13] it was 14%. For the same compound, the Body temp change in [8] was 1.4 °C; in assay [4] it was 1.2 °C. The Binding in [9] was 28%; in assay [12], 44%. Further, the figures for the ED50 in [10] and in assay [11] were 2.9 µmol/kg and 5.5 µmol/kg, respectively.
For `CCCN(CCC)[C@H]1CCc2c(O)cccc2[C@H]1C`, the values for the Activity in assay [1], in assay [17] and in assay [20] were 65%, 171% and 121 counts/30 min, respectively. The Binding in assay [14] came to 90%; in assay [16], 37%. The Body temp change in assay [15] is 0.1 °C; in [18], -0.2 °C. The ED50 in assay [10] is 0.84 µmol/kg; in assay [11], 0.84 µmol/kg; in assay [19], 0.3 µmol/kg; in assay [21], 0.34 µmol/kg.
With `O=C(CCCN1CCC(O)(c2ccc(Cl)cc2)CC1)c1ccc(F)cc1` [HALOPERIDOL], the ED50 result in assay [22] and in assay [25] was “inactive” each time. This compound returned a Body temp change in assay [23] of 1.34 °C. Further, the Activity in [24] is reported as 3%. In addition, the ED50 in assay [10] and in [11] was 0.19 µmol/kg each time.
As for `CCCN(CCC)[C@H]1CCc2c(O)cccc2[C@@H]1C`, the Activity was 79% in assay [1], 92% in [3], 74% in assay [27] and 19 counts/30 min in assay [29]. Besides, the ED50 in assay [26] is 7.3 µmol/kg; in assay [28], 7.9 µmol/kg. In addition, the Body temp change in assay [4] is -0.83 °C. Besides, the Binding in assay [5] came out at 91%.
